High-throughput results deposited in PubChem BioAssay by The Scripps Research Institute Molecular Screening Center.
The list is not random: actives were taken first. Their share in the collection is about 2%.
STAT3 activator = IL-6 driven STAT3 reporter potentiators, primary screen, U3A cells, luciferase, luminescence, MLSCN library. IL-6 STAT3-luciferase reporter; 100% = signal with IL-6 EC80 alone. activation (% of control), % at 5.6 µM. hit rate 0.91% among 190,000. AID 871, 2007;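 active = activation above the screen-wide mean of compound activation plus 3 SD, cut at about 130% in these data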
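Material: human STAT1-deficient U3A cells with stable STAT3-luciferase reporter / Probe or stimulus: IL-6 stimulus at 33 ng/mL final / Schedule: 1 h compound pre-exposure, 6 h IL-6 stimulation, 37 °C / Technique: luminescence / Read-out basis: percent of IL-6-only median luminescence / Control set: IL-6-only high control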
STAT3 blocker = IL-6 driven STAT3 reporter inhibitors, primary screen, U3A cells, luciferase, luminescence, MLSCN library; IL-6 STAT3-luciferase reporter; host cell line lacks STAT1; hit rate 0.89% among 190,000; inhibition, % at 5.5 µM;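 active = inhibition above the mean inhibition across all screened compounds plus 3 SD, cut at about 44% in these data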
STAT1 inh = STAT1 signaling inhibitors, primary screen, cell-based, HTS, luciferase reporter; inhibition, % at 5.5 µM; NIH 3T3 STAT1-luciferase reporter, IFN-gamma, luminescence; hit rate 0.35% among 200,000;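 active = inhibition above a set limit, the mean inhibition across all tested compounds plus 3 SD, cut at about 34% in these data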
HSP90 inh = HSP90 inhibitors, primary screen, cell lysate, luminescence; Heat shock protein HSP 90 (rabbit reticulocyte lysate; luciferase refolding); Rabbit reticulocyte lysate, luciferase refolding luminescence, 3 h; inhibition, % at 5.6 µM; hit rate 0.91% among 290,000;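 active = inhibition above the screen-wide mean plus 3 SD, computed separately per campaign, cut at about 16% in these data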;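 also: inhibitors lower the luminescence because luciferase stays unfolded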
Of the large screens only hits and unclear results are named; the others gave an inactive call.

c1cc(-c2noc(-c3ccc4c(c3)OCO4)n2)ccn1	none
Cc1cc(/C=C2\NC(=O)N(Cc3ccc(Cl)cc3)C2=O)c(C)n1C	STAT3 activator 139.2
Cc1cc(C)c2c(n1)SCC(=O)N2CC(=O)Nc1cccc(Cl)c1	HSP90 inh 31.3 (no result: STAT3 activator, STAT3 blocker, STAT1 inh)
Nc1ccc2c(c1)OC1(CCCCC1)O2	STAT3 activator 135
Cc1ccc2[nH]c3c(N4CCc5ccccc5C4)ncnc3c2c1	STAT3 blocker 72.9
CC1CCCCC1NC(=O)CCNS(=O)(=O)c1ccc(Cl)cc1 (configuration not stated)	none (no result: STAT3 activator, STAT3 blocker, STAT1 inh)
COc1ccc(/C=C/C(=O)Nc2ccccc2C(=O)O)cc1	STAT3 blocker 51, STAT1 inh 39, HSP90 inh 46
CC(C)CN1CCN(Cc2ccc(Oc3ncccn3)cc2)CC1CCO (configuration not stated)	HSP90 inh 16 (no result: STAT3 activator, STAT3 blocker, STAT1 inh)
CCN1CCN(c2cc(C)c3cc(NC(=S)N4CCCC(C)C4)ccc3n2)CC1 (configuration not stated)	HSP90 inh 31
C(=N\NC1=Nc2cccc3cccc1c23)/c1ccccc1	STAT3 activator 143.8
Cc1c(C)c2ccc(OCC(=O)N3CCC(C(=O)O)CC3)cc2oc1=O	HSP90 inh 16.1 (no result: STAT3 activator, STAT3 blocker, STAT1 inh)
O=C(Nc1ccccc1)c1nc2ccccc2s1	none
O=C(Cc1csc(Nc2nc(=S)[nH]c3ccccc23)n1)N1CCN(c2cccc(C(F)(F)F)c2)CC1	STAT3 activator 134.8
O=C(CCl)N(CCc1ccccc1)CCc1ccccc1	none (no result: STAT3 activator, STAT3 blocker, STAT1 inh)
OC(COCC1COc2ccccc2O1)CN1CCN(c2ccccn2)CC1 (configuration not stated)	HSP90 inh 19
COc1ccc(C(CNC(=O)C(Cc2ccccc2)NC(N)=O)N(C)C)cc1 (configuration not stated)	none (no result: STAT3 activator, STAT3 blocker, STAT1 inh)
N#Cc1c(Cl)nsc1NC(=O)c1ccccc1	STAT3 blocker 56, STAT1 inh 55
Clc1ccc(CN2CCN(c3ccccc3)CC2)cn1	none
CC1=NN(c2ccc(F)cc2)C(=O)C1C(c1cccc(O)c1)c1c(C)[nH]n(-c2ccc(F)cc2)c1=O (configuration not stated)	STAT3 activator 153
O=[N+]([O-])c1cccc(-c2nnc(-c3ccc4c(c3)OCO4)o2)c1	none
O=C(O)c1cc(-c2ccc(/C=C3\NC(=O)N(c4ccccc4)C3=O)o2)ccc1Cl	none (no result: STAT3 activator, STAT3 blocker, STAT1 inh)
O=C(Cc1cccs1)Nc1nc2c(ccc3ccccc32)s1	STAT3 activator 159
Cc1ccc(-c2nc3ccccc3c(C(=O)NCc3cccs3)c2C)cc1	STAT3 activator 143.1
C#CCN1C(=O)S/C(=C/C=C/c2ccc(N(C)C)cc2)C1=O	HSP90 inh 21.0
CCn1nc(C)c(CNC(=O)C2CCC(=O)N(Cc3ccc(Cl)cc3)C2)c1C (configuration not stated)	none (no result: STAT3 activator, STAT3 blocker, STAT1 inh)
CC(C)=C(NC(=O)c1ccccc1)C(=O)Nc1ccc(C(=O)O)cc1	none (no result: STAT3 activator, STAT3 blocker, STAT1 inh)
CN(/N=C/c1cccnc1)c1cnc2ccccc2n1	STAT3 activator 152
Cc1ccc(/C(CSc2nccn2-c2ncc(C(F)(F)F)cc2Cl)=N\O)cc1	none
Cc1ccc(Nc2nc(-c3cccs3)cs2)nc1	STAT3 blocker 80, STAT1 inh 64, HSP90 inh 17
Cc1ccc(NNS(=O)(=O)c2ccc(C)cc2)cc1	STAT3 activator 135
Cc1cccc(NC(=S)c2nc3ccccc3s2)c1	STAT3 activator 133.7
CC1(S(=O)(=O)O)CC(=O)c2ccccc2C1=O (configuration not stated)	none (no result: STAT3 activator, STAT3 blocker, STAT1 inh)
COc1cccc2c1C(=O)c1c(O)c3c(c(O)c1C2=O)C[C@@](O)(C(=O)CO)C[C@@H]3O[C@H]1C[C@H](N)[C@H](O)[C@H](C)O1	STAT3 activator 142.1
Nc1nc2ccc(C(=O)Nc3ccccc3)cc2s1	STAT3 activator 156.1
CCCn1c(NC(=O)c2ccc(F)cc2)nc2ccccc21	none
COc1cc(/C=N/NC(=O)COc2ccc([N+](=O)[O-])cc2)ccc1OCC(=O)N1CCOCC1	none (no result: STAT3 activator, STAT3 blocker, STAT1 inh)
Oc1ccc(Br)cc1-c1cc(-c2ccccc2F)[nH]n1	STAT3 activator 134
c1cncc(Nc2nc(-c3cccs3)cs2)c1	STAT3 activator 141
Cc1cccc(-c2cc3c(nn2)-c2ccccc2C3=O)c1	none
COc1ccc(CNC(=O)C2CCCN2S(=O)(=O)c2ccc(F)cc2)cc1 (configuration not stated)	none
COc1ccc2cc(C(=O)N3CCCC(Nc4ccc(F)cc4)C3)n(C)c2c1 (configuration not stated)	none (no result: STAT3 activator, STAT3 blocker, STAT1 inh)
Clc1ncnc2c1oc1ccccc12	STAT3 activator 134.3
c1ccc(-c2csc(Nc3cccnc3)n2)nc1	none
C#CCN1C(=O)S/C(=C\c2ccc(-c3ccc(Cl)c(C(=O)O)c3)o2)C1=O	HSP90 inh 23 (no result: STAT3 activator, STAT3 blocker, STAT1 inh)
CN(C)S(=O)(=O)N1CCN(c2ccc([N+](=O)[O-])c(N3CCOCC3)c2)CC1	STAT3 activator 135.7
Cc1ccc(NC(=S)NNC(=O)c2nnn(-c3ccccc3)c2C)cc1	none
COc1ccc(NS(=O)(=O)c2ccc3c(c2)NC(=O)C(C)S3)cc1 (configuration not stated)	none (no result: STAT3 activator, STAT3 blocker, STAT1 inh)
O=C(ONc1ccc(N=NC(=O)c2ccccc2O)cc1)c1ccccc1	none
Cc1ccccc1-n1c(SC/C(O)=C(\C#N)c2nc3ccccc3[nH]2)nnc1-c1ccncc1	STAT3 activator 133
C/C(=N\Nc1ncc(Cl)cc1Cl)c1ccc(N2CCOCC2)cc1	none
CC1CCCCN1C(=O)C(=O)c1cn(CC(=O)N2CCCCCC2)c2ccccc12 (configuration not stated)	none (no result: STAT3 activator, STAT3 blocker, STAT1 inh)
CCn1cc([N+](=O)[O-])c(C(=O)Nc2cc(C)on2)n1	none
Cc1sc(NC(=O)c2ccc(Br)s2)c(C(N)=O)c1C	STAT3 activator 185
Cn1c(NCc2c[nH]c3ccccc23)nc2ccccc21	STAT3 activator 141
CCN(CC)c1ccc(C=C2C(=O)OC3(CCCCC3)OC2=O)cc1	none
COc1cccc(-n2c(SCC(=O)N3CCCC3)nc3c([nH]c4ccccc43)c2=O)c1	STAT3 activator 142
CCNc1nn2ccccc2c1/C=C(\C#N)C(=O)OCC	none (no result: STAT3 activator, STAT3 blocker, STAT1 inh)
O=C1[C@@H]2Cc3c([nH]c4ccccc34)[C@@H](c3ccccc3)N2C(=O)[C@@H]2Cc3c([nH]c4ccccc34)[C@@H](c3ccccc3)N12	STAT3 activator 137
COC(=O)CCn1nnc(-c2ccc(C(C)C)cc2)n1	STAT3 blocker 84, STAT1 inh 48
C#CCOCCOCCOCCNc1nc(N2CCN(C(=O)C([C@@H](C)CC)n3cc(C(N)CC(C)C)nn3)CC2)nc(N2CCN(C(=O)[C@H](CCC(=O)O)n3cc(C(N)CC(C)C)nn3)CC2)n1 (some centres not stated)	none (no result: STAT3 activator, STAT3 blocker)
CN(Cc1ccccc1)C(=O)[C@@H]1CCCN1S(=O)(=O)c1ccc(Cl)cc1	none (no result: STAT3 activator, STAT3 blocker, STAT1 inh)
C=CCn1c(N)c(-c2nc3ccccc3n2C)sc1=S	none
COc1ccc(-c2cn(Cc3ccc([N+](=O)[O-])cc3)nn2)cc1	none (no result: STAT3 activator, STAT3 blocker, STAT1 inh)
COc1ccc(C(=O)c2ccc(Cl)cc2)c2ccccc12	none
COc1ccc(-c2cc3c(nn2)-c2ccccc2C3=O)cc1	STAT3 blocker 92, STAT1 inh 62
